The source made the active and inactive calls. No cut-off for these calls is given here.

The IC50 is the concentration needed to halve the response being measured. Usually GI50 stands for the concentration that inhibits growth by half.

A short description of series [1]: Cytotoxicity against human WI-38 cells assessed as reduction in cell survival incubated for 30 mins by methylene blue staining based analysis.
Series [2] is described as follows: Neurotoxicity in human SH-SY5Y cells assessed as decrease in cell viability at 2.32 uM incubated for 3 days. The settings on record: 72 h, time 3 day. Format: toxicity, cell-based. The essentials: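 SH-SY5Y cells were grown on poly-D-lysine in DMEM/F12 with 10% FBS and seeded at 15,000/well 36 h before dosing, with DMSO as vehicle. Viability was read by MTT: 2 h at 37 °C, then solubilization for 1 h and absorbance at 570. Data are triplicates from three separate experiments.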

Series [3] concerns NCI-H522. Briefly: Induction of ferroptosis in human NCI-H522 cells assessed as induction of lipid peroxidase accumulation at 10 uM incubated for 6 hrs by C11-BODIPY-581/591 staining based flow cytometry analysis. Format: functional, cell-based. The method in brief:
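NCI-H522 cells were plated overnight to about 70% density and treated at 10 μM. C11-BODIPY 581/591 (1 μM) was added at the time of treatment. After 6 h, cells were trypsinized, washed, resuspended in PBS with 2% FBS and analysed by flow cytometry, 20 × 10³ cells per sample.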

In series [4] the target is T1, Protein deacetylase HDAC6 (Homo sapiens, UniProt Q9UBN7).
T1 sequence (Q9UBN7 whole entry): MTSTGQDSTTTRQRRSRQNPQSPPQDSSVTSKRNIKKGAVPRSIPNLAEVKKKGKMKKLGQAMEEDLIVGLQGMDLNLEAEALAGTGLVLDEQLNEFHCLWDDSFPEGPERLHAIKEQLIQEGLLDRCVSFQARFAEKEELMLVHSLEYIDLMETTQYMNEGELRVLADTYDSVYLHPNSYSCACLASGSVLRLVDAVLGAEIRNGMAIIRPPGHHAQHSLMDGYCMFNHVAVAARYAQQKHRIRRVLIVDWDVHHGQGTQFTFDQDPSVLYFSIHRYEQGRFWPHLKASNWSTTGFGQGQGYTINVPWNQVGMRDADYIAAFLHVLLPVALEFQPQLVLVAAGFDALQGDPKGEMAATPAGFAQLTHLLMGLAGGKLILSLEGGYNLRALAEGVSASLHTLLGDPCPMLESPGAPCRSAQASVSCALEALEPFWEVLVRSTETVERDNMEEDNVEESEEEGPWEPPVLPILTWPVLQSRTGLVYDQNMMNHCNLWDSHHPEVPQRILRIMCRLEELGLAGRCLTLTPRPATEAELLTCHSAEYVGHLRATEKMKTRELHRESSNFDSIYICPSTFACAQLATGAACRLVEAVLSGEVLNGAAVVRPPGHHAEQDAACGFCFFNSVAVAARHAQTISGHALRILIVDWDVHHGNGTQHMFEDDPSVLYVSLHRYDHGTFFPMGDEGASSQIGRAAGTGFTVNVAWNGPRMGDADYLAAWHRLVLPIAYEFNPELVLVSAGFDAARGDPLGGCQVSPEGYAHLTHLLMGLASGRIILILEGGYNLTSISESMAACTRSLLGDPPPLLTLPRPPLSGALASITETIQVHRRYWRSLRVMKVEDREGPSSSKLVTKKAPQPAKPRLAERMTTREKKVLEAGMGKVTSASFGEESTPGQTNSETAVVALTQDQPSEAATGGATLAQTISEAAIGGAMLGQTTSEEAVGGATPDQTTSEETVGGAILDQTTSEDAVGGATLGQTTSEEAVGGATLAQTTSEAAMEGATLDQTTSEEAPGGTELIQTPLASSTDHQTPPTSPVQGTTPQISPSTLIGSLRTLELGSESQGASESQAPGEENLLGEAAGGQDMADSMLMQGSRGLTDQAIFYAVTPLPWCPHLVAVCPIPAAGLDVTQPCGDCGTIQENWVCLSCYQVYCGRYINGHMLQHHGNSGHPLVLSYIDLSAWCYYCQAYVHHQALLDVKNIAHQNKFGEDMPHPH
Briefly: Inhibition of full length C-terminal FLAG-tagged human recombinant HDAC6 expressed inSf9 insect cells. On the set-up: species or system Sf9.

The subject of series [5] is NCI-H522. The series can be described thus: Induction of cell cycle arrest in human NCI-H522 cells assessed as accumulation at G1 phase 5 uM incubated for 24 to 72 hrs by PI staining based flow cytometric analysis. Format: functional. The conditions noted are these: time lower […], time upper […]. On the technique in general: In flow cytometry, cells or beads pass a laser one at a time.

In series [6] the test system is HL-60. Briefly: Cytotoxicity against human HL-60 cells assessed as cell growth inhibition incubated for 24 hrs by MTT assay. Format: functional, cell-based. On the technique in general: Formazan colour is commonly taken as a measure of viable cells.
The test system of series [7] is EKVX. The series can be described thus: Cytotoxicity against human EKVX cells assessed as cell growth inhibition incubated for 24 hrs by MTT assay. Format: functional, cell-based. The essentials: (§1)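 Run within the NCI-60 DTP screen: a single-dose test at 10 μM across about sixty human tumour lines, read as Growth % and mean inhibition. Selected compounds then went to a five-dose assay to derive GI50. Both were single experiments without replicates.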

Series [8] concerns HOP-62. The series can be described thus: Cytotoxicity against human HOP-62 cells assessed as cell growth inhibition incubated for 24 hrs by MTT assay. The class given is functional, cell-based.
In series [9] the test system is NCI-H322M. Briefly: Cytotoxicity against human NCI-H322M cells assessed as cell growth inhibition incubated for 24 hrs by MTT assay. The class given is functional, cell-based. The essentials: as §1
Series [10] deals with NCI-H460. Briefly: Cytotoxicity against human NCI-H460 cells assessed as cell growth inhibition incubated for 24 hrs by MTT assay. The class given is functional, cell-based.
The subject of series [11] is SF-539. Briefly: Cytotoxicity against human SF-539 cells assessed as cell growth inhibition incubated for 24 hrs by MTT assay. The settings on record: SF-539, 24 h.

For `C#Cc1nc(C(=O)NCCCCCCC(=O)NO)cs1`, in series [1], the IC50 at 30 min came to 8.37 µM. In addition, in [2], the Activity result is “Non-Toxic”. Besides, the result in [3], in series [5], in series [6], in [7], in series [8] and in [9] was Active. Besides, the result in series [10] was Active. Moreover, in [4], the IC50 came out at 0.001 µM. The GI50 in series [11] amounted to 1 µM.
